The values that follow come from PMC5395206 (Journal of chemical information and modeling, 2016).

Molecules are shown by their SMILES.

Assay [1] deals with CB2 (Homo sapiens, UniProt P34972). In words: Radioligand competition binding assay, [3H]CP-55,940 displacement. The conditions noted are these: inhibition of [3H]CP-55,940 (3 nM) binding to CB2 membrane protein. In short, it runs like this:
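CB2 membrane protein (5 μg) incubated with [3H]CP-55,940 (3 nM final) and serial dilutions of test compound. Compound was diluted in binding buffer with 10% DMSO and 0.4% methylcellulose. Incubation was 1 h at 30 °C with gentle shaking, then GF/B filtration and scintillation counting. Run in duplicate, reported as mean ± SEM; Ki from nonlinear regression.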
A general note: Displacement assays read how much labelled ligand stays bound in the presence of the test substance.

The subject of assay [2] is CB2 F197 replaced with valine. Conditions: cited from earlier work.
The subject of assay [3] is human CB2 receptors. The experiment in a line: LANCE cAMP assay in CB2-transfected CHO cells. In kind it is cell-based. In short, it runs like this: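 CHO cells stably transfected with wild-type human CB2, seeded at 2000 cells/well in RPMI-1640 with 1% dialyzed FBS, 25 mM HEPES and G-418, cultured overnight. Added cAMP antibody plus RO20-1724 (50 μM final) in DPBS/0.1% BSA, then test compound or forskolin (5 μM final). Incubated 45 min at RT, plus 1 h with detection reagent. TR-FRET read at ex 340/em 665 nm. ≥2 independent experiments in triplicate; EC50 from nonlinear regression.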
For orientation: TR-FRET usually uses a lanthanide donor and a delayed reading to cut background.

[4] abbreviates: CHO cells expressing human CB2, forskolin-induced cAMP.

Chain of CB2 (P34972 whole entry): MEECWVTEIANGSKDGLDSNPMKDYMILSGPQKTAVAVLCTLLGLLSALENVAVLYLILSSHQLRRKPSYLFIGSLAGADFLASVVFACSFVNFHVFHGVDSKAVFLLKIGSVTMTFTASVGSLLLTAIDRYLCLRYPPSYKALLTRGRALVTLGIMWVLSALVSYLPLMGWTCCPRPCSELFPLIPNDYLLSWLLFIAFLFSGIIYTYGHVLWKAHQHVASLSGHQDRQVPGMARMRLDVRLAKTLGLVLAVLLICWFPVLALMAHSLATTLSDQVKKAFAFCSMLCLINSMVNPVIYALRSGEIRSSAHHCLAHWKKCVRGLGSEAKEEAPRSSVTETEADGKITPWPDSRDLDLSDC

On to `CC1CN(CCOC(=O)Nc2ccc(Cl)cc2)CCN1C(C)(C)C` (stereo not shown) [NSC93299], for which, in assay [1], the inhibition constant (Ki) (usually the dissociation constant of the complex between target and ligand, obtained from inhibition or displacement) was 2240 nM.
In the case of `Cc1c(C(=O)c2cccc3ccccc23)c2cccc3c2n1[C@H](CN1CCOCC1)CO3` [WIN55,212-2], in assay [2], the “Decrease in binding affinity to CB2 on replacement of F197 with valine” value was 14 fold.
In assay [1], `Cc1ccc(C)c(NC(=O)CCC(=O)C(C#N)c2nc3ccccc3s2)c1` (stereo not shown) [NSC618804] came in with a Ki of 656 nM.
In assay [1], `Cc1ccc(S(=O)(=O)N(Cc2ccc(Cl)cc2)S(=O)(=O)c2ccc(C)cc2)cc1` [NSC273936] registered a Ki of 346 nM.
Regarding `CCCCCCC(C)(C)c1cc(O)c2c(c1)OC(C)(C)[C@@H]1CC=C(CO)C[C@@H]21` [hU-210], the “Effect of replacement of F197 with valine on association” value (“Effect of replacement of F197” for short) in assay [2] is reported as “no effect”.
In the case of `Cc1ccc(OCc2c(COc3ccc(Cl)cc3)sc3ccc(Cl)cc23)cc1` [NSC162677], the affinity in assay [1], expressed as Ki, was 1550 nM.
For the molecule `CCCCC/C=C\C/C=C\C/C=C\C/C=C\CCCC(=O)NCCO` [AEA], in assay [2], the “Effect of replacement of F197” value is on record as “no effect”.
As for `CCCCCCC(C)(C)c1ccc([C@@H]2C[C@H](O)CC[C@H]2CCCO)c(O)c1` [CP55940], in assay [2], the “Effect of replacement of F197” value is reported as “no effect”.
In assay [1], `COc1ccc(C(=O)c2nc3ccccc3n2CC(=O)c2ccc(Cl)cc2)cc1` [NSC745454] gave a Ki of 1550 nM.
Turning to `CCN(CC)CCCNc1cccc2ccc(OC)nc12.I` [NSC402300], the Ki in assay [1] amounted to 398 nM. Moreover, the “Functional activity in LANCE cAMP assay” value in assay [3] (at concentrations above 10 μM) is listed as “inverse agonist”; in assay [3] (at concentrations below 10 μM), “neutral antagonist”.
In assay [1], `Cc1ccc(S(=O)(=O)N(CCc2ccc(Cl)cc2)S(=O)(=O)c2ccc(C)cc2)cc1` [NSC273939] returned a Ki of 192 nM.
Take `Cc1ccc(S(=O)(=O)N(CCc2ccccc2)S(=O)(=O)c2ccc(C)cc2)cc1` [NSC273940]: the Ki in assay [1] was found to be 195 nM.
Regarding `COC(=O)CCc1c(Cc2ccc[nH]2)[nH]c(C(=O)OCc2ccccc2)c1C` [NSC669611], the Ki in assay [1] was 923 nM. The results for the “Functional activity in LANCE cAMP assay” value in assay [3] (setting [4]) and in assay [3] (at concentrations below 10 μM) were “behaves similarly to NSC402300” and “neutral antagonist”, respectively.
`Cc1ccc(S(=O)(=O)NC(CC(=O)OCc2ccccc2)C(=O)OCc2ccccc2)cc1` (stereo not shown) [NSC296950] showed a Ki in assay [1] of 2360 nM. In addition, the “Functional activity in LANCE cAMP assay” value in assay [3] (setting [4]) was “inverse agonist”.
